Measured values taken from ChEMBL document CHEMBL1147981, “Small molecule activators of SIRT1 as therapeutics for the treatment of type 2 diabetes” (Nature, 2007).
Activity calls are given as the source filed them. The calls are words filed in the database; no cut-off is given here.

Assays:
[1] = target: T1, NAD-dependent protein deacetylase sirtuin-3, mitochondrial (Homo sapiens, UniProt Q9NTG7); experiment: Activation of SIRT3 by mass spectrometry assay
T1 sequence (Q9NTG7 whole entry): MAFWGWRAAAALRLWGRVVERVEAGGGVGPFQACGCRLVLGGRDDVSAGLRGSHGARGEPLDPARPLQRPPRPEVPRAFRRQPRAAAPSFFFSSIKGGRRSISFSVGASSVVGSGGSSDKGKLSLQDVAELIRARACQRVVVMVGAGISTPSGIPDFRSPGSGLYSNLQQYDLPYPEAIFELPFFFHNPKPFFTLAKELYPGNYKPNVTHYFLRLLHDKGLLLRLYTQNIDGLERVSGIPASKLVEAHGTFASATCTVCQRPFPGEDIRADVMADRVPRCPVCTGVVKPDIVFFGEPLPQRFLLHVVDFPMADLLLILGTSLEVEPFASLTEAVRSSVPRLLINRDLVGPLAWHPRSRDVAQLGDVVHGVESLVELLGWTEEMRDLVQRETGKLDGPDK

[2] = target: T2, NAD-dependent protein deacetylase sirtuin-1 (Homo sapiens) (UniProt Q96EB6); experiment: Activation of human SIRT1-B (172-664) construct by mass spectrometry assay relative to control
T2 sequence (whole entry): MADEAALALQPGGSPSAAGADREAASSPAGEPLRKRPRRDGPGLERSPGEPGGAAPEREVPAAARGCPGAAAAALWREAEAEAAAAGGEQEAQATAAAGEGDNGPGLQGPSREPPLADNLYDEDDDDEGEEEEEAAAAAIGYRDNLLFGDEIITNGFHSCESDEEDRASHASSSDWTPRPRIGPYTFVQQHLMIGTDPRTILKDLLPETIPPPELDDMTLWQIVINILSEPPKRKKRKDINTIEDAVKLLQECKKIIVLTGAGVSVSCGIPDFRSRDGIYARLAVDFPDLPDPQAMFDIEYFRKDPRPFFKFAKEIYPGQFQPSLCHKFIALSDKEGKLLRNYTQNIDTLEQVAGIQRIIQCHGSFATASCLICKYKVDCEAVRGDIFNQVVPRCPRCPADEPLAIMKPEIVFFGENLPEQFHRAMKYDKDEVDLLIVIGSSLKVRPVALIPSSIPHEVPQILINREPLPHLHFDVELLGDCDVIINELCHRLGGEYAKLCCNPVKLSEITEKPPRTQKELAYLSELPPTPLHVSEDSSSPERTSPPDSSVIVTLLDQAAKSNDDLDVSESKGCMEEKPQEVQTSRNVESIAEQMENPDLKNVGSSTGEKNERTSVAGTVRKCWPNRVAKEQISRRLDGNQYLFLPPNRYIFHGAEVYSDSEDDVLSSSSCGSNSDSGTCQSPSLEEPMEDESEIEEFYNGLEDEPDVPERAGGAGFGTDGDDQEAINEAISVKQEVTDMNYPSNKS

Mus musculus [3] = experiment: Reduction of blood glucose level in diabetic Lep ob/ob mouse model at 1000 mg/kg, po after 3 weeks; assay type: functional, organism-based; set-up: dose 1000 mg/kg
Outline: (§1)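 ob/ob mice received at 6 weeks, kept on 60%-fat diet from at least one week before study; ~40-45 g; grouped by body weight and glucose; once-daily oral gavage in 2% HPMC + 0.2% DOSS. One-way ANOVA with Dunnett's test vs control, p<0.05.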

[4] = target: T2, NAD-dependent protein deacetylase sirtuin-1 (Homo sapiens); experiment: Activation of human SIRT1-G (235-664) construct by mass spectrometry assay relative to control
[5] = target: T2, NAD-dependent protein deacetylase sirtuin-1 (Homo sapiens); experiment: Activation of human SIRT1-C construct by mass spectrometry assay relative to control
[6] = target: T2, NAD-dependent protein deacetylase sirtuin-1 (Homo sapiens); experiment: Activation of human SIRT1-A (156-664) construct by mass spectrometry assay relative to control
[7] = target: T2, NAD-dependent protein deacetylase sirtuin-1 (Homo sapiens); experiment: Activation of human SIRT1-D (219-664) construct by mass spectrometry assay relative to control
[8] = target: T2, NAD-dependent protein deacetylase sirtuin-1 (Homo sapiens); experiment: Activation of SIRT1 in human U2OS cells assessed as decrease in p53 deacetylation level at 100 uM; assay type: cell-based
Outline: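 U-2 OS cells plated at 1.5 X 10⁴ cells/well; compounds (DMSO) added after 24 h, then doxorubicin (1 μg/ml final) to induce p53. Replicate plates were co-treated with a SIRT1-specific inhibitor. Cells were fixed, permeabilized and immunostained for Ac-Lys382-p53 and beta-tubulin, with infrared scanning. Signals were background-corrected, normalized to tubulin, then to vehicle (% acetylated p53).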

[9] = target: T2, NAD-dependent protein deacetylase sirtuin-1 (Homo sapiens); experiment: Activation of human SIRT1-F (230-664) construct by mass spectrometry assay relative to control
[10] = target: T2, NAD-dependent protein deacetylase sirtuin-1 (Homo sapiens); experiment: Activation of human SIRT1 assessed as decrease in Km of enzyme for acetylated peptide substrate by mass spectrometry assay
Mus musculus [11] = experiment: Reduction of blood glucose level in DIO C57BL/6 mouse model at 500 mg/kg, po after 4 weeks; assay type: functional, organism-based; set-up: dose 500 mg/kg
Outline: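 Male C57BL/6 mice, started at nine weeks, fed 60%-fat diet until mean weight ~40 g; 6-10 per group; once-daily oral gavage in 2% HPMC + 0.2% DOSS. Fed glucose at 2, 4, 6, 8, 10 weeks; IPGTT after 5 weeks; ITT after 10 weeks. One-way ANOVA with Dunnett's test vs control, p<0.05.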

Mus musculus [12] = experiment: Effect on body weight in diabetic Lep ob/ob mouse model at 1000 mg/kg, po; assay type: functional, organism-based; set-up: dose 1000 mg/kg; outline: as §1
[13] = target: T2, NAD-dependent protein deacetylase sirtuin-1 (Homo sapiens); experiment: (§2) Activation of human SIRT1 expressed in Escherichia coli BL21 by mass spectrometry assay
[14] = target: T2, NAD-dependent protein deacetylase sirtuin-1 (Homo sapiens); experiment: Activation of human SIRT1-E (225-664) construct by mass spectrometry assay relative to control
Mus musculus [15] = species on record: Mus musculus; experiment: Reduction of insulin level in chow-fed C57BL/6 mouse; assay type: functional, organism-based
[16] = target: T2, NAD-dependent protein deacetylase sirtuin-1 (Homo sapiens); experiment: Activation of human SIRT1-H (240-664) construct by mass spectrometry assay relative to control
[17] = target: T3, NAD-dependent protein deacetylase sirtuin-2 (Homo sapiens, UniProt Q8IXJ6); experiment: Activation of SIRT2 by mass spectrometry assay
T3 sequence (Q8IXJ6 whole entry): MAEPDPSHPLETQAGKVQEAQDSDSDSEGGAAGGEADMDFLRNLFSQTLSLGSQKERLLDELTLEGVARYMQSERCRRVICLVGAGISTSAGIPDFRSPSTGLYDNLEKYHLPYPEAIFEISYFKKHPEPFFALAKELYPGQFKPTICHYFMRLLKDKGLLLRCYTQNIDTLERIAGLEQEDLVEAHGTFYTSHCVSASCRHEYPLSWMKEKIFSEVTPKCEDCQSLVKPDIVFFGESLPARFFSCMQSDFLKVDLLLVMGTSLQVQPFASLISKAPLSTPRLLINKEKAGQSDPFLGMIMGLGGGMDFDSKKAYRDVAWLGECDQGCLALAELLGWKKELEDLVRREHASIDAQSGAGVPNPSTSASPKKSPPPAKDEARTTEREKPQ

[18] = target: T4, NAD-dependent protein deacetylase sirtuin-1 (Homo sapiens, UniProt Q96EB6); experiment: Binding affinity to human SIRT1 by isothermal titration calorimetry
T4 sequence (Q96EB6 whole entry): T2 sequence (whole entry)

[19] = target: T4, NAD-dependent protein deacetylase sirtuin-1; experiment: as §2
[20] = target: T2, NAD-dependent protein deacetylase sirtuin-1 (Homo sapiens); experiment: Activation of SIRT1 in human U2OS cells assessed as decrease in deacetylation level at 10 uM; assay type: cell-based
Outline: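 U-2 OS cells seeded 1.5 × 10⁴/well; compounds in DMSO added after 24 h, then doxorubicin 1 μg/ml final to induce p53. Fixed, permeabilized, immunostained for Ac-Lys382-p53 and beta-tubulin, infrared scan; background-corrected acetyl signal normalized to tubulin, then to vehicle as % acetylated p53. Replicate plates co-treated with a SIRT1-specific inhibitor.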

Oc1ccc(/C=C/c2cc(O)cc(O)c2)cc1 [RESVERATROL]
EC50 [1]: > 300 µM | Activity [2]: 1.7 | Activity (Mus musculus [3]): Active | Activity [4]: 1.2 | Activity [5]: 1.9 | Activity [6]: 1.8 | Activity [7]: 1.3 | Activity [8]: Active | Activity [9]: 1.1 | Activity [10]: Active | Activity (Mus musculus [11]): Active | Activity (Mus musculus [12]): inactive | Activity [13]: 201% | Activity [14]: 1.3 | Activity (Mus musculus [15]): Active | Activity [16]: 1.2 | EC50 [17]: > 300 µM

COc1cc(C(=O)Nc2ccccc2-c2cn3c(CN4CCNCC4)csc3n2)cc(OC)c1OC
EC50 [1]: > 300 µM | Kd [18]: 16.2 µM | Activity [10]: Active | Activity [13]: 447% | EC50 [19]: 2900 nM | Activity [20]: Active | EC50 [17]: > 300 µM
